The source made the active and inactive calls.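 The calls were made as follows: active = half-maximal inhibitory concentration IC50 of 10 µM or lower; inactive = the rest.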

Chain of Transitional endoplasmic reticulum ATPase (Homo sapiens) (P55072 whole entry, looked up): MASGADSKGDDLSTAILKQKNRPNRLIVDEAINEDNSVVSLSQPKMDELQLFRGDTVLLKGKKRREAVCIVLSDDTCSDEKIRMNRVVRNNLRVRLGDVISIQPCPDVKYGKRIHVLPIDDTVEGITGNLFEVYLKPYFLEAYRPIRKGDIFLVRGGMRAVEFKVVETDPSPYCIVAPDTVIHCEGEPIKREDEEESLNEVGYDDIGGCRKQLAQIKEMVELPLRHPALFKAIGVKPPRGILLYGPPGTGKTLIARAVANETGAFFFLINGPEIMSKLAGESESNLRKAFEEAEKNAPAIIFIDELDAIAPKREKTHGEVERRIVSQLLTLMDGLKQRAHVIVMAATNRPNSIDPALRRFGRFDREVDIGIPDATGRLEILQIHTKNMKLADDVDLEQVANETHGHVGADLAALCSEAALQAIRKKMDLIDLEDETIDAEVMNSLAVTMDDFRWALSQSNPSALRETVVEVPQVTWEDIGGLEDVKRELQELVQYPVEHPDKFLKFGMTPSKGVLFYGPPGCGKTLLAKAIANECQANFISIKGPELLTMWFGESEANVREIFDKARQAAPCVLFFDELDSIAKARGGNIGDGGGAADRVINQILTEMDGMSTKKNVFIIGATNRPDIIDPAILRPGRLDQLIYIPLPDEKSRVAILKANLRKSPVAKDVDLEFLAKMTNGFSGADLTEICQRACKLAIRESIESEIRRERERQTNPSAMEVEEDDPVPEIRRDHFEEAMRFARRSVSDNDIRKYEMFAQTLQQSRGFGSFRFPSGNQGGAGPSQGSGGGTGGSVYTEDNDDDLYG

One assay has as its target Transitional endoplasmic reticulum ATPase (Homo sapiens) (UniProt P55072). Briefly: p97-dependent UbG76V-GFP degradation inhibitors in cells, SAR follow-up, imaging, HeLa, round 3 (AID 504649).
Conditions: not given
In short, it runs like this:
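Assay system: HeLa cells expressing UbG76V-GFP proteasome degradation reporter; times: MG132 pre-treatment 1 h, GFP imaging 70–170 min into chase; measured by: imaged GFP fluorescence intensity, ~500 cells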
As a reminder, the IC50 is the concentration needed to halve the response being measured. Turning to `c1ccc(CNc2nc(N3CCOc4ccccc43)nc3ccsc23)cc1`, the IC50 was 6.4 µM.

As to `COc1cccc2c(NCc3cncs3)nc(N3CCOc4ccccc43)nc12`, the IC50 was > 20 µM (inactive).

In the case of `COc1cccc2c(NCc3ccccc3)nc(-n3c(N)nc4c(C)cccc43)nc12`, the IC50 was 2.6 µM.

Take `COc1cccc2c(NCc3ccccc3)nc(N3CCN(C)c4ccccc43)nc12`: the IC50 was 7.8 µM.

Consider `Nc1nc2ccccc2n1-c1nc(NCc2ccccc2)c2ccccc2n1`, for which the IC50 is 2.9 µM.

`CC(C)Nc1nc(Nc2cccc(Cl)c2)nc2ccccc12`: the IC50 result was “inactive”.

As for `Nc1nc2ccccc2n1-c1nccc(NCc2ccccc2)n1`, the IC50 entry is “inactive”.

As for `COCCOc1cccc2c(NCc3ccccc3)nc(N3CCOc4ccccc43)nc12`, the IC50 was 6.5 µM.

Turning to `COc1cccc2c(NCc3ccccc3)nc(NCc3cncs3)nc12`, the IC50 result is “inactive”.

As to `COc1cccc2c(NCc3ccccc3N(C)C)nc(N3CCOc4ccccc43)nc12`, the IC50 is 4.5 µM.

Consider `Oc1cccc2c(NCc3ccccc3)nc(N3CCOc4ccccc43)nc12`, for which the IC50 is 7.7 µM.

For `COc1ccc2c(c1)nc(N)n2-c1nc(NCc2ccccc2)c2cccc(OC)c2n1`, the IC50 was 0.96 µM.

`CN(c1ccccc1)c1nc(NCc2ccccc2)c2ccccc2n1`: the IC50 is 9.2 µM.

`c1ccc(CNc2nc(N3CCOc4ccccc43)nc3c2CCCC3)cc1`: the IC50 is 3.5 µM.

For `COc1cccc2c(NCc3ccccc3)nc(Nc3cccc(Cl)c3)nc12`, the IC50 was 5.4 µM.

Take `COc1cccc2c(NCC3CCCCC3)nc(N3CCOc4ccccc43)nc12`: the IC50 is 8.2 µM.

In the case of `COc1cccc2c(NCc3ccccc3)nc(-n3c(N)nc4c(F)cccc43)nc12`, the IC50 was 5.4 µM.

With `COc1cccc2c(NCc3ccccc3)nc(N3CCNc4ccccc43)nc12`, the IC50 was 3.7 µM.

Consider `COc1cccc2c(NCc3ccccc3)nc(NC(C)c3ccccc3)nc12` (stereo not given), for which the IC50 was 2.1 µM.

Turning to `c1ccc2c(c1)OCCN2c1nc(N2CCOc3ccccc32)c2ccccc2n1`, the IC50 was 8.1 µM.

On to `COc1cccc2c(NCc3cccc(N(C)C)c3)nc(N3CCOc4ccccc43)nc12`, for which the IC50 result is “inactive”.

As for `Cc1nc(N2CCOc3ccccc32)nc(NCc2ccccc2)c1C`, the IC50 result was “inactive”.

With `COc1cccc2c(NCc3ccccc3)nc(NCC3CCCCC3)nc12`, the IC50 is 4.2 µM.

Turning to `COc1cccc2c(NCc3ccccc3)nc(-n3c(=O)oc4ccccc43)nc12`, the IC50 was 5 µM.

Take `OCCOc1cccc2c(NCc3ccccc3)nc(N3CCOc4ccccc43)nc12`: the IC50 was 3.8 µM.

Consider `COc1cccc2c(NCc3ccccc3)nc(-n3c(N)nc4ccccc43)nc12`, for which the IC50 was 0.9 µM.

Consider `COc1cccc2c(NCc3ccc(O)cc3)nc(N3CCOc4ccccc43)nc12`, for which the IC50 is 7.3 µM.

Regarding `COc1cccc2c(NCc3ccccc3)nc(N(C)Cc3ccccc3)nc12`, the IC50 is > 20 µM (inactive).

Take `COc1cccc2c(NCc3ccccc3)nc(-n3c(N)nc4cc(Cl)c(Cl)cc43)nc12`: the IC50 is > 20 µM (inactive).

For the compound `COc1cccc2c(NCc3ccccc3)nc(Nc3nc4ccccc4s3)nc12`, the IC50 result was “inactive”.

Turning to `COc1cccc2c(NCc3ccccc3)nc(-n3c(N)nc4cc(F)ccc43)nc12`, the IC50 was 6.8 µM.

As for `c1ccc(CNc2nc(N3CCc4ccccc4C3)nc3ccccc23)cc1`, the IC50 was 7 µM.

Turning to `COc1cccc2c(NCc3ccccc3)nc(N3CCN(C(C)=O)c4ccccc43)nc12`, the IC50 was 8 µM.

Take `COc1cccc2c(NCc3ccccc3)nc(Nc3nc4ccccc4n3C)nc12`: the IC50 was 7.8 µM.

In the case of `COc1cccc2c(NCc3ccc(F)cc3)nc(N3CCOc4ccccc43)nc12`, the IC50 is 3.7 µM.

`COc1cccc2c(NCc3ccccc3)nc(Nc3cc(C)cc(F)c3)nc12`: the IC50 is 7.1 µM.

Regarding `Clc1ccccc1-c1nc(N2CCCc3ccccc32)c2ccccc2n1`, the IC50 entry is “inactive”.

Regarding `COc1cccc2c(NCc3ccccc3)nc(NCc3cccs3)nc12`, the IC50 was 1.8 µM.

For `COc1cccc2c(NCc3ccccc3)nc(N3CCOc4ccccc43)nc12`, the IC50 was 3.3 µM.

As to `COc1ccc(-c2cccc3c(NCc4ccccc4)nc(N4CCOc5ccccc54)nc23)cc1`, the 50% inhibitory concentration (IC50) is 9 µM.

Take `COc1cccc2c(NCc3ccccc3O)nc(N3CCOc4ccccc43)nc12`: the IC50 was 6 µM.

`COc1cccc2c(NCc3ccccc3)nc(-n3c(N)nc4cc(C)ccc43)nc12`: the IC50 is 2.5 µM.

As to `COc1cccc2c(NCc3ccccc3)nc(N3CCN(C(C)=O)CC3)nc12`, the IC50 is > 20 µM (inactive).

Turning to `N#CCOc1cccc2c(NCc3ccccc3)nc(N3CCOc4ccccc43)nc12`, the IC50 was 7.7 µM.

As for `Nc1nc2ccccc2n1-c1nc2c(c(NCc3ccccc3)n1)CCCC2`, the IC50 is 1.8 µM.

On to `COc1cccc2c(NCc3cccs3)nc(N3CCOc4ccccc43)nc12`, for which the IC50 was 3 µM.

In the case of `c1ccc(CNc2nc(N3CCOc4ccccc43)nc3c(-c4ccccc4)cccc23)cc1`, the IC50 is 5 µM.

For `COc1cccc2c(NCc3ccccn3)nc(N3CCOc4ccccc43)nc12`, the IC50 result is “inactive”.

For the compound `COc1cccc2c(NCc3ccccc3)nc(Nc3cccc(F)c3)nc12`, the IC50 is 4.8 µM.

In the case of `COc1cccc2c(NCc3ccccc3)nc(Nc3ccccc3O)nc12`, the IC50 was 2.8 µM.

Turning to `CCN(CC)CCOc1cccc2c(NCc3ccccc3)nc(N3CCOc4ccccc43)nc12`, the IC50 was 5.3 µM.

Regarding `COc1cccc2c(NCc3ccccn3)nc(N3CCNc4ccccc43)nc12`, the IC50 entry was “inactive”.

Still in this assay, the particulars now being: at 20 µM (top of the series).
On to `COc1cccc2c(NCc3ccccc3)nc(-n3c(N)nc4cc(C)c(C)cc43)nc12`, for which the inhibition result was “inactive”.

On to `COc1cccc2c(NCc3ccccc3)nc(NC(N)=O)nc12`, for which the inhibition entry is “inactive”.

For the compound `COc1cccc2c(NCc3ccccc3)nc(-n3cnc4ccccc43)nc12`, the inhibition entry was “inactive”.
